High-throughput results deposited in PubChem BioAssay by Broad Institute.
CAL PDZ FP-1: human CAL PDZ-peptide interaction inhibition; purified CAL PDZ, TMR-peptide fluorescence polarization, 1 h; inhibition, % at 20 µM; AID 504414; actives 0.02% (n = 330,000);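 active means highest replicate inhibition of at least 40%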
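Test system: tagged CAL PDZ domain / Buffer or medium: sodium phosphate/NaCl buffer pH 7.4 with TCEP, IgG, Thesit / Reagent: TMR-labelled reporter peptide T*-PRC34 bound in PDZ groove / Compound dosing: single point, 20 µM / Schedule: 1 h incubation at room temperature before polarization reading / Technique: fluorescence polarization (mP) / Benchmarks: unlabelled peptide, DMSO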
SR-BI DiI inh: blocks mouse SR-BI lipid uptake from DiI-HDL | Q61009 | ldlA[mSR-BI] CHO cells, DiI-HDL uptake fluorescence, 3 h | inhibition, % at 12.5 µM | actives 0.96% (n = 320,000) | AID 488896;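 active means mean replicate inhibition of at least 70% and a set share of replicates each scoring 70 or more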
Target sequence (Q61009 whole entry, looked up): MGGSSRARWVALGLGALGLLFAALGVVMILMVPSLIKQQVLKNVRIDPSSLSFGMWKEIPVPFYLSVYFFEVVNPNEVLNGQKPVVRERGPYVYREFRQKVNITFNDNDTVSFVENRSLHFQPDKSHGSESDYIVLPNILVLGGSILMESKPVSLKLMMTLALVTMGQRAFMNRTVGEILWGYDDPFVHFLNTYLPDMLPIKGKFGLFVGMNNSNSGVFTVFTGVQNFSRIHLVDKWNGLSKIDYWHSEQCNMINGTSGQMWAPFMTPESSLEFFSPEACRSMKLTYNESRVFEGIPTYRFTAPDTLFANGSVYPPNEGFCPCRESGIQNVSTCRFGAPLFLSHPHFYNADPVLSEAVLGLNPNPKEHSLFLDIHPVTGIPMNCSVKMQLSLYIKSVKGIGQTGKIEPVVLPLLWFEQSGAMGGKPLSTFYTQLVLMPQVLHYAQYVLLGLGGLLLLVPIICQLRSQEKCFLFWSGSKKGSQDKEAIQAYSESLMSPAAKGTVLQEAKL
CAL PDZ FP-2: blocks peptide binding to the human CAL PDZ domain | purified CAL PDZ, TMR-peptide fluorescence polarization, 1 h | inhibition, % at 24.9 µM | actives 0.92% (n = 300,000) | AID 602252;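 active means mean inhibition of at least 30% with at least half of replicates also reaching 30%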
ARNT TACC3 PPI: ARNT/TACC3 interaction disruption. Q9Y6A5. AlphaScreen His-ARNT PAS-B/GST-TACC3 binding, luminescence; TACC3 fragment carries E629A point mutation. inhibition, % at 9.99 µM. actives 0.66% (n = 390,000). AID 623870;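 active means mean inhibition of replicates at least 50% and at least half of replicates each reaching 50%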
miR-122 sensor: inhibitors of miR-122 in Huh7 cells | Huh7 miR-122 Renilla luciferase sensor, 48 h; neutral wells = 0, positive control = 100 | activation (reporter increase), % at 12.5 µM | actives 0.3% (n = 340,000) | AID 602342;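 active means mean replicate activation score at least 90 and every replicate individually at or above 90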;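 further: higher luciferase means less miR-122 activity so hits act as miR-122 inhibitors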
SR-BI uptake up: activators of SR-BI mediated HDL lipid uptake; CHO ldlA[mSR-BI] cells, DiI-HDL uptake fluorescence, 3 h; 100 = double the neutral-control signal; actives 0.096% (n = 320,000); activation, % at 12.5 µM;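 active means mean replicate activation of at least 60% and every replicate at or above 60%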
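Assay system: LDL receptor-deficient CHO ldlA cells overexpressing murine SR-BI / Medium: BSA-supplemented, HEPES-buffered Ham's F12, pH 7.4 / Probe or stimulus: DiI-labelled HDL at 10 µg/mL final / Timing: compound with DiI-HDL co-incubation, 3 h at 37 °C / Technique: bottom-read cell fluorescence after medium removal, ex 550/em 595 nm / Measure: HDL uptake via cellular fluorescence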
ARNT Alpha ctr-1: counter-screen for ARNT/TACC3 inhibitors: AlphaScreen artifacts; shares compounds with ARNT TACC3 PPI; His-ARNT PASB-GST AlphaScreen artifact counter-screen, luminescence; AC50, µM (highest dose often 68 µM); actives 50% (n = 1,200); AID 651705;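 active means every separate test run was called active for a drop in luminescence, with AC50 within twice the top valid dose, actives reach about 71 µM in these data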
ARNT Alpha ctr-2: counter-screen for ARNT-TACC3 inhibitors: AlphaScreen artifacts. AID 720564. shares compounds with ARNT TACC3 PPI. AC50, µM. actives 70% (n = 45). Dual-tagged His-ARNT PASB-GST AlphaScreen artifact counter-screen;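 active means luminescence drop, with half-maximal potency fitted within twice the sample's top valid dose, cut at about 70 µM in these data; inactive means the rest, including signal moving the wrong way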
Hits are given with their value; i = inactive; nt = no result shown; + = active, no number. Only some compounds are listed: those with a hit (about 2.1% of all), similar ones and a draw of the others.

SMILES	CAL PDZ FP-1	SR-BI DiI inh	CAL PDZ FP-2	ARNT TACC3 PPI	miR-122 sensor	SR-BI uptake up	ARNT Alpha ctr-1	others
Clc1ccc(OCc2nc(-c3ccccn3)n[nH]2)cc1	i	i	i	66	i	i	28µM
CC(=O)N[C@@H]1CC[C@@H](CCNC(=O)Nc2ccc(C(F)(F)F)cc2)O[C@@H]1CO	nt	nt	nt	i	nt	nt	nt
CN(C)CCCNC(=O)c1ccc(-c2cc(O)c3ncccc3c2)cc1	i	i	i	60	i	i	14µM
C[C@H](CO)N1C[C@H](C)[C@@H](CN(C)C(=O)Nc2ccc3c(c2)OCO3)Oc2ccc(NC(=O)Nc3cccc4ccccc34)cc2CC1=O	nt	nt	nt	i	i	nt	nt
COc1cccc(CNC(=O)COC(=O)c2ccc(C(=O)c3ccccc3)cc2)c1	i	i	i	55	i	i	i
C[C@@H]1CN([C@H](C)CO)C(=O)c2cc(NC(=O)NC3CCCCC3)ccc2O[C@@H](C)CCCCO[C@@H]1CN(C)C(=O)CCC(F)(F)F	nt	nt	nt	i	i	nt	nt
COc1ccccc1Oc1ccc(-c2cnc3ccccc3n2)cc1[N+](=O)[O-]	i	i	i	nt	i	i	nt
C=CCNC(=O)c1ccc2nc(-c3ccccc3)c(-c3ccccc3)nc2c1	i	i	i	i	i	i	nt
O=C(O)c1cc(-c2ccc3c(c2)OCCO3)n[nH]1	i	i	i	i	i	i	nt
Cc1ccc(C)c(CSc2ccc3nnc(-c4ccccn4)n3n2)c1	i	i	i	54.6	i	i	i
O=C(Oc1c(CN2CCOCC2)cc(Cl)c2cccnc12)c1ccccc1	i	i	47	52	i	i	i
Cc1ccccc1S(=O)(=O)N1CC[C@@H]2[C@H](CO)Nc3ccc(-c4cccc(F)c4)cc3[C@@H]21	nt	nt	nt	i	i	nt	nt
CC(=O)c1c(C)[nH]c(C(=O)OCC(=O)Nc2ccc(Cl)c(S(=O)(=O)N(C)C)c2)c1C	i	nt	i	i	i	nt	nt
O=C(CN1C(=O)/C(=C\c2cccs2)SC1=S)Nc1cccc(C(=O)O)c1	i	i	i	57	i	i	i
Cc1ccccc1NC(=O)CCC(=O)N/N=C/c1cc([N+](=O)[O-])ccc1O	i	i	i	i	i	i	nt
Cc1ccc(CNC(=O)C2CCCN(C(=O)Nc3ccc(F)cc3)C2)cc1 (stereo not drawn)	i	nt	nt	i	i	nt	nt
O=c1oc2ccccc2c(O)c1C=NCc1ccccn1	i	i	i	58	i	i	i
Cc1nnc(NC(=O)CSc2nnc(CNC(=O)c3ccc(S(=O)(=O)N(C)C)cc3)o2)s1	i	i	i	63	i	i	i
Cc1ccc(S(=O)(=O)N2CCOCC2)cc1NC(=O)CNCc1ccccn1	i	i	i	65	i	i	50µM
S=C(Nc1ccc2nsnc2c1)N1CCCCCC1	i	i	i	i	nt	i	nt
C=CCNc1nc(-c2ccccn2)nnc1-c1ccccc1	i	i	i	104	i	i	1.3µM
O=S(=O)(N[C@H]1CC[C@@H](CCn2cc(Cc3ccccc3)nn2)O[C@@H]1CO)c1ccccc1F	nt	nt	nt	i	nt	nt	nt
Cc1[nH]n(-c2ccccc2)c(=O)c1/C=N/N(c1ccccc1)c1ccccc1	i	i	i	55.0	nt	i	22.9µM
CC(C)NC(=O)Nc1cccc2c1O[C@H](CN(C)C(=O)Nc1ccc(C(F)(F)F)cc1)[C@@H](C)CN([C@@H](C)CO)C2=O	nt	nt	nt	+	i	nt	i
Cc1ccc(S(=O)(=O)CCc2nnc(NC(=O)c3ccccc3)s2)cc1	nt	nt	nt	nt	nt	nt	nt	ARNT Alpha ctr-2=i
O=C(C[C@H]1CC[C@@H](NC(=O)c2ccccc2)[C@H](CO)O1)Nc1ccc(-c2ccccc2)cc1	nt	nt	nt	51	i	nt	i
COc1ccc(OC)c(-c2cc(C(=O)N3CCN(c4ncccn4)CC3)c3ccccc3n2)c1	i	i	i	51.4	i	nt	i
C[C@@H]1CN([C@H](C)CO)S(=O)(=O)c2ccc(C#CC3CCCC3)cc2O[C@@H]1CN(C)Cc1cncnc1	nt	nt	nt	nt	i	nt	nt
O=C(Nc1cccnc1)c1ccc(N2CCCC2)c([N+](=O)[O-])c1	i	i	i	i	i	i	nt
C[C@H]1CN([C@@H](C)CO)C(=O)Cc2cc(NC(=O)CCCN(C)C)ccc2O[C@H]1CN(C)S(=O)(=O)c1ccc(F)cc1	nt	nt	nt	i	i	nt	nt
